An excerpt weighted towards active compounds, which were near 3.7% of everything screened.
KCNQ1 pot = potentiators or activators of KCNQ1 channel, primary screen, cell-based, thallium flux, high-throughput; CHO-K1 KCNQ1, thallium flux FluxOR fluorescence; stronger effect = higher value; B-score at 10 µM; 310,000 tested, 0.35% active;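 active = fluorescence ratio B-score, a plate-corrected score, at least three library SD, with initial intensity B-score within 5 SD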
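Test system: CHO-K1 cells stably expressing KCNQ1 / Medium: assay buffer / Also added: depolarizing K+/Tl+ stimulus, K2SO4 and Tl2SO4 each 12.5 mM in 5x stock / Incubation: 90 min dye loading and 20 min compound exposure, both at room temperature / Signal: thallium influx via FluxOR fluorescence, kinetic imaging / Evaluation: B score of baseline-normalized fluorescence ratio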
KCNK9 block = KCNK9 potassium channel inhibitors, primary screen, HEK293 cells, thallium flux. Potassium channel subfamily K member 9 (Homo sapiens), Q9NPC2. FluxOR thallium flux fluorescence; stronger effect = lower value. B-score at 10 µM. 310,000 tested, 1.2% active. AID 488922, 2010;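 active = ratio B-score over 3 SD below the library mean, with starting fluorescence within 5 SD of its mean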;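 also: negative B-score means less thallium flux so channel inhibition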
Target sequence (Q9NPC2 whole entry, looked up): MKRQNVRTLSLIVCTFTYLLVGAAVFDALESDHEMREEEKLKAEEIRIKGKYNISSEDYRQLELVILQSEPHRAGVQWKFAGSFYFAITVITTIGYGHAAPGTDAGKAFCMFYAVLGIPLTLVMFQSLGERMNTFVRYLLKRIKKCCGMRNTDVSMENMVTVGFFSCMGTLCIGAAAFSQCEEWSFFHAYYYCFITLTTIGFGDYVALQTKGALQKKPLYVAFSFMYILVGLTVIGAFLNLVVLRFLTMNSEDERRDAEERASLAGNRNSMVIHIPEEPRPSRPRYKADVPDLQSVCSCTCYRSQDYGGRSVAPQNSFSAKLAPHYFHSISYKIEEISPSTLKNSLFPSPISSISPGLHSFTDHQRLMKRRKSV
KCNK3 block = human KCNK3 channel inhibitors, primary screen, CHO cells, FluxOR thallium flux, B-score; Potassium channel subfamily K member 3 (Homo sapiens), O14649; FluxOR fluorescence; stronger effect = lower value; B-score at 10 µM; 340,000 tested, 0.84% active;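 active = B-score under library mean minus 4 SD, starting fluorescence ratio at most library mean plus 5 SD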;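 also: more negative B-score means stronger inhibition of thallium flux through KCNK3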
Kir21 inh = inhibitors of mouse Kir2.1 inward-rectifier potassium channel; B-score at 10 µM; Inward rectifier potassium channel 2 (Mus musculus), P35561; HEK293-Kir2.1, FluxOR thallium flux fluorescence; stronger effect = lower value; 310,000 tested, 0.85% active;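 active = fluorescence ratio B-score at or below minus 3 SD of library scores, with starting-brightness B-score within 2 SD, cut at about -4.2 in these data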;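 also: channel flux triggered by added potassium and thallium sulfate stimulus; B-score of peak minus minimum fluorescence over baseline after thallium stimulus; more negative B-score means stronger Kir2.1 block with less thallium influx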
hERG protect = hERG rescue from dofetilide block, primary screen, cell-based, CHO-hERG, FluxOR thallium flux, dofetilide IC70 | activation (rescue from dofetilide block), less the hit threshold, % at 10 µM | Voltage-gated inwardly rectifying potassium channel KCNH2 (Homo sapiens), Q12809 | AID 1511, 2009 | 310,000 tested, 0.51% active | dofetilide IC70 present;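 active = activation above the mean of controls blocked by dofetilide plus 5 SD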;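 also: thallium influx through hERG after potassium depolarization seen as dye fluorescence rise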
KCNQ1 inh = inhibitors of human KCNQ1 channel, primary screen, cell-based, thallium flux, high-throughput; CHO-K1 KCNQ1, FluxOR thallium flux fluorescence; stronger effect = higher value; B-score at 10 µM; 310,000 tested, 1.3% active; AID 2642, 2010;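 active = compounds whose thallium flux B-score, printed positive for inhibition, exceeds three library SD while starting fluorescence stays within three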;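 also: channel opened by potassium depolarization with thallium stimulus after 20 min compound exposure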
KCNK9 block conf = KCNK9 potassium channel inhibitors, confirmation, HEK293 cells, thallium flux, duplicate; inhibition, % at 10 µM; AID 492992, 2010; shares compounds with KCNK9 block; 4,900 tested, 43% active; FluxOR thallium flux fluorescence;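 active = thallium signal inhibited by more than 5 SD of the compound-free buffer control wells, on both duplicate plates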;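 also: 0% = assay buffer control wells without compound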
Kir21 sel = mouse Kir2.1 channel inhibition, confirmation, selectivity assay for KCNK9 modulator project, cell-based, HEK293, thallium flux; shares compounds with KCNK9 block; Kir2.1 cells, FluxOR thallium flux fluorescence; inhibition, % at 10 µM; 4,900 tested, 4% active;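 active = thallium signal drop more than 5 SD beyond the mean of the no-compound control wells, seen in both duplicate plates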;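 also: signal is fluorescence rise after thallium addition divided by baseline fluorescence; plate controls were assay buffer only for no effect and full block by chlorpromazine control for full effect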
KCNK9 uninduced = thallium flux in non-induced HEK293 cells, confirmation, counter-screen for KCNK9 inhibitor project, cell-based, second counter screen, non-induced KCNK9-HEK293 | shares compounds with KCNK9 block | FluxOR thallium flux | inhibition, % at 10 µM | 4,900 tested, 40% active;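 active = thallium signal drop beyond 5 SD of the untreated control mean, on both duplicate plates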;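 also: plate controls were buffer only IC0 wells for no effect and SID17386958 at its maximal inhibitory level for full effect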
* marks the source's active call; other numbers are inactive results; i = inactive; / = no result given.

SMILES | KCNQ1 pot | KCNK9 block | KCNK3 block | Kir21 inh | hERG protect | KCNQ1 inh | KCNK9 block conf | Kir21 sel | KCNK9 uninduced
O=[N+]([O-])c1ccc(S(=O)(=O)NNC(=S)NCCc2ccccc2)cc1 | i | i | i | 0.82 | -2.5 | i | / | / | /
Cc1cc(C(=O)COC(=O)C2=COCCO2)c(C)n1-c1ccccc1 | / | / | i | / | / | / | / | / | /
Cc1ccc(-c2noc(CSc3nnc(Cc4ccccc4)n3-c3cccc(C)c3)n2)cc1 | i | -9.86* | i | -0.48 | -14.4 | i | i | i | 30.0%*
CC(=O)Nc1ccccc1N(C)S(=O)(=O)c1ccc(C)cc1 | i | -8.27* | i | -0.16 | -8.5 | i | i | i | i
O=C(NCC(c1cccs1)N1CCOCC1)c1ccccc1NS(=O)(=O)c1cccc([N+](=O)[O-])c1 (stereo not drawn) | i | i | i | 0.85 | -8.8 | i | / | / | /
CCCCNc1ccc2c(c1)C1CC2CCN1C(=O)OCc1ccccc1 (stereo not drawn) | / | / | i | / | / | / | / | / | /
CCOc1ccc(-c2nnc3ccc(SCC(=O)Nc4nc5ccc(C)cc5s4)nn23)cc1 | i | -10.8* | i | -0.33 | -11.9 | i | 69.5%* | i | i
CC(C)(C)c1cc(-c2ccco2)c(C#N)c(SCC#N)n1 | i | -9.65* | i | -1.64 | -3.5 | i | i | i | 31.0%*
O=C1c2ccccc2C(Nc2ccc(F)c(Cl)c2)N1c1ccccn1 (stereo not drawn) | i | i | i | 0.58 | -7.5 | i | / | / | /
CCOc1ccc2cc(/C=C/C(=O)c3ccco3)c(Cl)nc2c1 | i | -12.2* | -9.65* | -0.03 | -7.8 | i | i | i | 33.0%*
CN(C(=O)c1ccc(NC(=O)Cc2cccc(NC(=O)C3CCCN(C(=O)C4CC4)C3)c2)cc1)C1CC1 (stereo not drawn) | / | / | i | / | / | / | / | / | /
CCOC(=O)C1=C(C)NC(C)=C(C(=O)OCC)C1C(=O)OCC(=O)NC1CCCCC1 | / | / | i | / | / | / | / | / | /
O=S(=O)(c1cccc2nsnc12)N1CCN(C/C=C\c2ccccc2)CC1 | i | i | i | -0.5 | -11.4 | i | i | i | i
CCN(C[C@H]1N[C@@](C)(C(=O)OC)[C@H]2C(=O)N(C)C(=O)[C@@H]12)C(=O)Nc1ccc(OC)cc1 | / | / | i | / | / | / | / | / | /
N#CCC(=O)Nc1ccc(C(=O)OC(C(=O)Nc2cc(C(F)(F)F)ccc2Cl)c2ccccc2)cc1 (stereo not drawn) | i | i | i | 2.56 | -9.3 | i | / | / | /
COc1ccccc1CN1C[C@@H]2C[C@@H](c3ccccc3C)N3CCC[C@@]23C1=O | i | i | i | 0.73 | -7.5 | i | i | i | i
CC(C)CC(=O)Nc1ccc(C(=O)CN2CCC(C)CC2)cc1 | i | i | i | 0.8 | -6.9 | i | / | / | /
